Measured values published in ChEMBL document CHEMBL1148686, “Synthesis and anticonvulsant activity of new N-1',N-3'-disubstituted-2'H,3H,5'H-spiro-(2-benzofuran-1,4'-imidazolidine)-2',3,5'-triones” (2006).
Active and inactive are the calls of the source. The rule behind the calls is not given here.

Experiments:
Mus musculus [1] = test: Protection against PTZ-induced convulsions in ip dosed mouse after 0.5 hrs by scPTZ assay; assay type: functional
Outline: (§1)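 Mice received test drug, positive control or vehicle (DMSO) intraperitoneally 30 min before a subcutaneous PTZ injection at 80 mg/kg. The end-point was clonic seizure lasting more than 5 s. Tested up to 300 mg/kg. Run in triplicate (n = 3). ED50 in mg/kg was found by non-linear regression, as mean with 95% confidence intervals.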

Mus musculus [2] = test: Protection against electroshock-induced convulsions in mouse at 300 mg/kg, ip after 0.5 hrs by MES assay; assay type: functional, organism-based; parameters: dose 300 mg/kg
Outline: (§2)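 Mice were dosed intraperitoneally with test drug, positive control or vehicle (DMSO) 30 min before electroshock at 50 mA for 0.2 s. The end-point was the hind limb tonic extensor component. Doses up to 300 mg/kg. Done in triplicate (n = 3). ED50 in mg/kg was derived by non-linear regression and given as mean with 95% confidence intervals.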

Mus musculus [3] = test: Protection against electroshock-induced convulsions in mouse up to 300 mg/kg, ip after 0.5 hrs by MES assay; assay type: functional, organism-based; parameters: dose 300 mg/kg; outline: as §2
Mus musculus [4] = test: Protection against electroshock-induced convulsions in ip dosed mouse after 0.5 hrs by MES assay; assay type: functional; outline: as §2
Mus musculus [5] = test: Protection against PTZ-induced convulsions in mouse at 300 mg/kg, ip after 0.5 hrs by scPTZ assay; assay type: functional, organism-based; parameters: dose 300 mg/kg; outline: as §1
Mus musculus [6] = test: Protection against PTZ-induced convulsions in mouse up to 300 mg/kg, ip after 0.5 hrs by scPTZ assay; assay type: functional, organism-based; parameters: dose 300 mg/kg; outline: as §1

| SMILES | ED50 (Mus musculus [1]) [mg/kg] | Activity (Mus musculus [3]) | ED50 (Mus musculus [4]) [mg/kg] | other results |
| --- | --- | --- | --- | --- |
| CCCCN1C(=O)N(CCCC)C2(OC(=O)c3ccccc32)C1=O (stereo not given) | > 100 |  |  | Activity (Mus musculus [2]): Active |
| CCN1C(=O)N(c2ccc(OC)cc2)C(=O)C12OC(=O)c1ccccc12 (stereo not given) | 82.5 |  |  | Activity (Mus musculus [2]): Active |
| CCC1(c2ccccc2)C(=O)NC(=O)NC1=O [PHENOBARBITAL] | 20 | inactive |  |  |
| CCCN1C(=O)N(CCC)C2(OC(=O)c3ccccc32)C1=O (stereo not given) | 78.5 |  | > 100 |  |
| CC(C)N1C(=O)N(C(C)C)C2(OC(=O)c3ccccc32)C1=O (stereo not given) |  | inactive |  | Activity (Mus musculus [5]): Active |
| CN1C(=O)N(c2ccc(F)cc2)C(=O)C12OC(=O)c1ccccc12 (stereo not given) | 87.1 |  | > 100 |  |
| CCN1C(=O)N(c2ccc(F)cc2)C(=O)C12OC(=O)c1ccccc12 (stereo not given) | 85.8 |  | > 100 |  |
| CN1C(=O)N(c2ccc(C(F)(F)F)cc2)C(=O)C12OC(=O)c1ccccc12 (stereo not given) | > 100 |  | > 100 |  |
| O=C1OC2(C(=O)N(C3CCCCC3)C(=O)N2C2CCCCC2)c2ccccc21 (stereo not given) |  | inactive |  | Activity (Mus musculus [6]): inactive |
| CN1C(=O)N(c2ccccc2)C(=O)C12OC(=O)c1ccccc12 (stereo not given) | 96.8 |  |  | Activity (Mus musculus [2]): Active |
| CCN1C(=O)N(c2ccccc2)C(=O)C12OC(=O)c1ccccc12 (stereo not given) | 54.8 |  | 81 |  |
| CN1C(=S)N(c2ccccc2)C(=O)C12OC(=O)c1ccccc12 (stereo not given) |  | inactive |  | Activity (Mus musculus [5]): Active |
| CCN1C(=O)N(C)C(=O)C12OC(=O)c1ccccc12 (stereo not given) |  | inactive |  | Activity (Mus musculus [5]): Active |
| CCN1C(=O)N(c2ccc([N+](=O)[O-])cc2)C(=O)C12OC(=O)c1ccccc12 (stereo not given) | 41.8 | inactive |  |  |
| O=C1NC(=O)C(c2ccccc2)(c2ccccc2)N1 [PHENYTOIN] |  |  | 8.1 | Activity (Mus musculus [6]): inactive |
